As usually defined, the IC50 is the concentration at which inhibition is half-maximal. High values mean weaker potency in that assay, low ones greater potency in that assay.

SMILES strings stand for the structures. A value given as a limit tells only on which side of the number the result lay.

Our source for the IC50, Ratio IC50 and inhibition values is ChEMBL document CHEMBL2424539, “Identification, synthesis and evaluation of substituted benzofurazans as inhibitors of CREB-mediated gene transcription” (Bioorg Med Chem Lett, 2013).

Assay [1] in a line: Inhibition of CREB (unknown origin)-mediated gene transcription in HEK293T cells preincubated for 30 mins followed by forskolin addition measured after 5 hrs by luciferase reporter gene assay. The format is cell-based. As to conditions: Homo sapiens, HEK-293T. The method in brief:
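HEK 293T cells transfected with CRE-RLuc (RLuc driven by three tandem CRE copies), treated with graded compound concentrations for 30 min, then stimulated with forskolin (10 μM) for another 5 h. Cells lysed and RLuc activity read, normalized to protein (RLU/μg protein). Stocks in DMSO (one in DMF). IC50 in μM, mean ± SD of at least two independent experiments run in triplicate; top concentration 50 or 100 μM.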
(In general: A reporter such as luciferase makes a cellular process visible.)

A short description of assay [2]: (§1) Inhibition of CREB-KID/CBP-KIX domain interaction (unknown origin) after 20 hrs by luciferase reporter gene assay. On the set-up: species or system Homo sapiens. The method in brief:
(§2)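 Split Renilla luciferase complementation assay: RLucC-KIX and KID-RLucN fusions mixed with graded compound concentrations at 4 °C for 20 h, then residual RLuc activity measured. Stocks in DMSO (one in DMF). IC50 in μM, mean ± SD of at least two independent experiments run in duplicate; top concentration 50 or 100 μM.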

For assay [3], the system named is HEK-293T. Kind of assay: Selectivity ratio of IC50 for Herpesvirus VP16-CREB (unknown origin)-mediated gene transcription in HEK293T cells to IC50 for CREB (unknown origin)-mediated gene transcription in HEK293T cells. The class given is cell-based.
A short description of assay [4]: Inhibition of Herpesvirus VP16-CREB (unknown origin)-mediated gene transcription in HEK293T cells by luciferase reporter gene assay. The class given is cell-based. As to conditions: HEK-293T. The method in brief:
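HEK 293T cells cotransfected with VP16-CREB plus CRE-RLuc, treated with graded compound concentrations without forskolin stimulation, then lysed and RLuc activity read and normalized to protein (RLU/μg protein). IC50 in μM, mean ± SD of at least two independent experiments run in triplicate; top concentration 50 or 100 μM.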

The species entered for another assay is Homo sapiens. The description is as §1. The gist of the method: as §2
Assay [5] deals with HEK-293T. Put plainly: Selectivity ratio of IC50 for CREB (unknown origin)-mediated gene transcription in HEK293T cells to IC50 for CREB-KID/CBP-KIX domain interaction (unknown origin). The format is cell-based. As to conditions: Homo sapiens.

For the compound `O=[N+]([O-])c1cc(NCc2cccc3nonc23)ccc1Cl`, the IC50 in assay [1] and in assay [2] was more than 50 µM in each case.

Take `O=[N+]([O-])c1ccc(Sc2cccc[n+]2[O-])c2nonc12`: the values for the IC50 in assay [1], in assay [4] and in assay [2] were 2.09 µM, 6.14 µM and 0.36 µM, respectively. The Ratio IC50 with HEK-293T [3] was determined as 3. For the same compound, the inhibition entry in the assay listed under Homo sapiens is “Dose-dependent effect”.

`Nc1ccc(Nc2ccc(Cl)cc2)c2nonc12`: the IC50 was 50 µM in assay [1], more than 50 µM in assay [4] and 50 µM in assay [2].

Regarding `O=[N+]([O-])c1ccc(CNc2ccc(Cl)cc2)c2nonc12`, the IC50 in assay [1] was more than 50 µM; in assay [2], 13.1 µM.

`O=[N+]([O-])c1ccc(Nc2ccc(Cl)cc2)c2nonc12`: the results for the IC50 in assay [1], in assay [4] and in assay [2] were 13.7 µM, more than 100 µM and 7.14 µM, respectively. The Ratio IC50 in the assay with HEK-293T [5] was 2.

Take `O=C(Nc1ccc(Cl)cc1)c1ccc([N+](=O)[O-])c2nonc12`: the IC50 in assay [1] was more than 50 µM; in assay [2], 0.17 µM.

Take `O=[N+]([O-])c1ccc(Sc2ccccn2)c2nonc12`: the IC50 came out at 9.42 µM in assay [1], 13.2 µM in assay [4] and 0.41 µM in assay [2].
